Measured values published in ChEMBL document CHEMBL1124320, “2,2-Difluoro-5-hexyne-1,4-diamine: a potent enzyme-activated inhibitor of ornithine decarboxylase” (J Med Chem, 1989).

Legend:
Ornithine decarboxylase = biological target: T1, Ornithine decarboxylase (Rattus norvegicus, UniProt P09057); experiment: In vitro inhibition against ornithine decarboxylase
T1 sequence (P09057 whole entry): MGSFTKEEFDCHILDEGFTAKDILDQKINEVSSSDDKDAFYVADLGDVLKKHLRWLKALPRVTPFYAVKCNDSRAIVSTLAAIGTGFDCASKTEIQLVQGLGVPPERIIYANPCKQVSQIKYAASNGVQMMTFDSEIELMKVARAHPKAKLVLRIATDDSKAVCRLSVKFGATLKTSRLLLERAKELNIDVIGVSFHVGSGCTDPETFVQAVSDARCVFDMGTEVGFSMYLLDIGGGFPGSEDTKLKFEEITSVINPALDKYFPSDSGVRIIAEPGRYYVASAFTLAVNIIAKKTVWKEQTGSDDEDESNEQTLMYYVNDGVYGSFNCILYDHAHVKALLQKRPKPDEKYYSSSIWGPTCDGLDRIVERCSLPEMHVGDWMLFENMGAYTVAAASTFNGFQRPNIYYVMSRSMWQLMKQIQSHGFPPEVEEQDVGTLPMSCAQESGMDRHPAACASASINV
Outline: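 Time-dependent inactivation of partially purified rat liver ODC (thioacetamide-induced, acid treatment at pH 4.6). Enzyme incubated at 37 °C in 30 mM phosphate pH 7.1, 5 mM DTT and 0.1 mM pyridoxal phosphate with varied inhibitor concentrations. Aliquots were assayed at intervals. Half-inactivation times were plotted against 1/[I] (Kitz–Wilson, least-squares fit) to give apparent K_I and τ1/2.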

[1] = biological target: ornithine decarboxylase (Rattus norvegicus) (UniProt P09057); experiment: Time of half-inactivation of ornithine decarboxylase extrapolated to infinite inhibitor concentration was determined; details: in vitro
[2] = biological target: T2, S-adenosylmethionine decarboxylase proenzyme (Homo sapiens) (UniProt P17707)
T2 sequence (whole entry): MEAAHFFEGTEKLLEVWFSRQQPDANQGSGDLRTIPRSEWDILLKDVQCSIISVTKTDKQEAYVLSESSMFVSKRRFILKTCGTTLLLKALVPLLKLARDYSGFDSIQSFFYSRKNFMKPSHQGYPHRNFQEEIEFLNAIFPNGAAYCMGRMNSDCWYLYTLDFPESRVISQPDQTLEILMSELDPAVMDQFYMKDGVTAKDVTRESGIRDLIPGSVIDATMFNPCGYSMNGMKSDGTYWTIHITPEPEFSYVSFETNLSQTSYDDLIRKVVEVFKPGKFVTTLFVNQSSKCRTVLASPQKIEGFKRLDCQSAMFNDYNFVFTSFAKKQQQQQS

[3] = In vitro inhibition against rat aorta semicarbazide-sensitive amine oxidase; assay type: tissue-based

| Ka [2] [µM] | SMILES | Ki (Ornithine decarboxylase) [nM] | half-inactivation time [1] [min] | Ki [3] [nM] |
| --- | --- | --- | --- | --- |
| – | NCCCC(N)(CF)C(=O)O (stereo unspecified) | 2700 | 2.6 | – |
| 16 | NCCCCN | – | – | – |
| – | C#C[C@@H](N)CC[C@H](C)N | 3000 | 1.7 | – |
| – | C#CC(N)CC(F)(F)CN (stereo unspecified) | – | – | 100 |
